Laboratory results from article PMC13322713 (Molecular imaging and biology, 2025).
Where “and” joins values, the source holds several entries; their conditions need not be identical. Equal entries are not always repeated.

Columns and labels:
[1] = Lipophilicity logD7.4, octanol/PBS partitioning; type: physicochemical; conditions: pH 7.4
integrin αvβ6 = integrin αvβ6 (Homo sapiens, UniProt P06756+P18564); test: Competitive binding ELISA against Bt-LAP; conditions: ratio of ELISA IC50s
Procedure, shortened: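 Competitive ELISAs used biotinylated LAP as ligand for integrin αvβ6 and biotinylated vitronectin for αvβ3. IC50s came from a sigmoidal fit of binding over a peptide concentration range. The ratio is αvβ3 IC50 divided by αvβ6 IC50.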

DX3puroβ6 (αvβ6 +) cells = test: Cell binding and internalization, DX3puroβ6 cells; type: cell-based
Procedure, shortened: (§1)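 Cells cultured at 37 °C, 5% CO2 with 10% FBS and 1% PSG: puromycin-containing DMEM for the DX3 pair, RPMI for BxPC-3. Integrin expression was checked by flow cytometry beforehand. The radiotracer was incubated 1 h with 3.75 × 10^6 cells per experiment in PBS containing calcium and magnesium, with non-fat dry milk blocking. Internalization was at 37 °C. Bound and internalized fractions are expressed as % of total radioactivity, quadruplicate, mean ± SD.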

DX3puro (αvβ6 −) cells = test: Cell binding and internalization, DX3puro cells; type: cell-based; conditions: 1 h, 3.75 × 10^6 cells/experiment, mean ± SD, n = 4
Procedure, shortened: as §1

[2] = test system: pancreatic BxPC-3 (αvβ6 +) cells; test: Cell binding and internalization, BxPC-3 cells; type: cell-based
Procedure, shortened: as §1

[3] = Biodistribution in BxPC-3 tumor-bearing mice; type: in vivo; conditions: female, athymic nude, mouse, iv, 0.175 nmol per injection, total radioactivity
Procedure, shortened: (§2)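 Female athymic nude mice, inoculated subcutaneously with 5 × 10^6 BxPC-3 cells in RPMI/Matrigel (1/1 v/v), used at ~0.5 cm tumor diameter (approx. 3 weeks). Isoflurane-anesthetized mice received the tail-vein radiotracer in PBS at 2.2–3.3 MBq, with mass held at 0.175 nmol by adding nonmetallated compound. Tissues collected 1, 2 and 4 h p.i. (n = 4 per time point), rinsed, γ-counted, and expressed as decay-corrected %ID/g, mean ± SD.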

[4] = test system: BxPC-3 tumor-bearing mice; test: Biodistribution in BxPC-3 tumor-bearing mice; type: in vivo
Procedure, shortened: as §2

[5] = Whole-body radioactivity / excretion during PET/CT study; parameters: species or system mice; conditions: female, athymic nude, mouse, in vivo, iv, 0.175 nmol per injection, total radioactivity

integrin αvβ6, sequence (P06756 31-1048): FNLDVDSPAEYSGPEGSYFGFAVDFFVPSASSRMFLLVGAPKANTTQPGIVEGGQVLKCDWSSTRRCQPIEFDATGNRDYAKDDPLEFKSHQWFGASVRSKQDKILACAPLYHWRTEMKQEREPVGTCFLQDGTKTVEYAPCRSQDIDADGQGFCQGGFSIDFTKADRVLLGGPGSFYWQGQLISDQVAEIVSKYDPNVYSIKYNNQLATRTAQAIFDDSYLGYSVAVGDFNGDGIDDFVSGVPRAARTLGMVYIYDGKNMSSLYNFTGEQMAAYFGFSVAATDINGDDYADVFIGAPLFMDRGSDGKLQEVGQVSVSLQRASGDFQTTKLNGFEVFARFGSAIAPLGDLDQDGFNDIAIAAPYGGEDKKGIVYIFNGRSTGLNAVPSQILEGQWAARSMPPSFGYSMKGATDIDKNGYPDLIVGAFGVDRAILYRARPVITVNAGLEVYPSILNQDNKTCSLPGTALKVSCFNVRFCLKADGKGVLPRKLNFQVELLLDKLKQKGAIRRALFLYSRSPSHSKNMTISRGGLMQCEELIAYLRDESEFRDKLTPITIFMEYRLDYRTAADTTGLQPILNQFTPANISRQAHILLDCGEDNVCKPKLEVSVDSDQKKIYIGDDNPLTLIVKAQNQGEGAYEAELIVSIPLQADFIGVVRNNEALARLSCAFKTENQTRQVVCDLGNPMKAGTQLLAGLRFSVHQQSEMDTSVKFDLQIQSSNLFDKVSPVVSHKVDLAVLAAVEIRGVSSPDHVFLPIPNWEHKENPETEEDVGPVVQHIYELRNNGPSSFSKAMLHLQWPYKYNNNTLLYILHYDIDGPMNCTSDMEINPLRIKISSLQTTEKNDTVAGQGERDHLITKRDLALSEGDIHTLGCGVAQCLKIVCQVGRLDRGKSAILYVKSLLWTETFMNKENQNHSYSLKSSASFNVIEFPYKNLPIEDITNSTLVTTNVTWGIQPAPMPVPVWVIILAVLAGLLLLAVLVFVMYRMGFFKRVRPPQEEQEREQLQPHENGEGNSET
integrin αvβ6, sequence (P18564 22-788): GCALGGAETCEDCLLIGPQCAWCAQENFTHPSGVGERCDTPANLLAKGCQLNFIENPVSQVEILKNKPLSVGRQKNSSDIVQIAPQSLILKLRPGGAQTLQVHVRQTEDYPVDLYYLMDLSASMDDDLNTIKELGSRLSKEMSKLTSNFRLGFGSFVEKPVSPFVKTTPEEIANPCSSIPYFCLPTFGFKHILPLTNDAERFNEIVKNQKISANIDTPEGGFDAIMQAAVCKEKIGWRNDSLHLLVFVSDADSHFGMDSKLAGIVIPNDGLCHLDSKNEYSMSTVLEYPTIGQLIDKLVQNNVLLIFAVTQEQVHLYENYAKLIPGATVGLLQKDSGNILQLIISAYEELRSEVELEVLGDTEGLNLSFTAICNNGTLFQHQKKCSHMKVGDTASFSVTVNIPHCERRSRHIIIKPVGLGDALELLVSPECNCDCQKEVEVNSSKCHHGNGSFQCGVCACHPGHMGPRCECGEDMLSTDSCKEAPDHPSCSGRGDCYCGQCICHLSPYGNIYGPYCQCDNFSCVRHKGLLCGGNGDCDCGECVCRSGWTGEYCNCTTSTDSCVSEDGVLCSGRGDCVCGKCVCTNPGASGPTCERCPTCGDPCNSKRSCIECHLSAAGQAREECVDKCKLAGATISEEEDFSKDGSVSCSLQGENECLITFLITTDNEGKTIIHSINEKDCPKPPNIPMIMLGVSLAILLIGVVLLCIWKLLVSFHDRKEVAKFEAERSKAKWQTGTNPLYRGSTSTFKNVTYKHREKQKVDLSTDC

With `CC(C)C[C@H](NC(=O)[C@H](CC(=O)O)NC(=O)CNC(=O)[C@H](CCCNC(=N)N)NC(=O)[C@H](CC(C)C)NC(=O)[C@H](CC(N)=O)NC(=O)[C@@H]1CCCN1C(=O)[C@@H](NC(=O)CNC(=O)[C@H](CC(N)=O)NC(=O)CNC(=O)CCOCCOCCOCCOCCOCCOCCOCCOCCOCCOCCOCCOCCOCCOCCOCCOCCOCCOCCOCCOCCOCCOCCOCCOCCOCCOCCOCCOCCNC(=O)CN1CCN(CC(=O)O)CCN(CC(=O)O)CC1)C(C)C)C(=O)N[C@@H](CCC(N)=O)C(=O)N[C@H](C(=O)N[C@@H](CC(C)C)C(=O)NCC(=O)N[C@@H](CCC(N)=O)C(=O)N[C@@H](CCCNC(=N)N)C(=O)N[C@H](C(=O)NCC(=O)N[C@@H](CCCNC(=N)N)C(=O)N[C@H](C(=O)NCCOCCOCCOCCOCCOCCOCCOCCOCCOCCOCCOCCOCCOCCOCCOCCOCCOCCOCCOCCOCCOCCOCCOCCOCCOCCOCCOCCOCCC(N)=O)[C@@H](C)O)C(C)C)C(C)C` [[^18F]AlF NOTA-5G] as the compound, how does the logD [1] read?
The logD was -2.34 ± 0.08.

And the “IC50-ratio (αvβ3 vs αvβ6)” value (integrin αvβ6)?
Its value is > 7700/1.

What about the “Ratio of cell binding DX3puroβ6 vs DX3puro” value (DX3puroβ6 (αvβ6 +) cells; 1 h) of the same compound?
The value was 33/1.

What about the “Ratio of internalization DX3puroβ6 vs DX3puro” value (DX3puroβ6 (αvβ6 +) cells; 1 h at 37 °C) of the same compound?
The value was 96/1.

And the Radioactivity internalized (DX3puroβ6 (αvβ6 +) cells; DX3puroβ6, 1 h at 37 °C, abstract: of bound activity)?
Its Radioactivity internalized is ≥ 50%.

And the “Cell binding, % of total radioactivity bound” value (DX3puroβ6 (αvβ6 +) cells; DX3puroβ6 αvβ6(+), 1 h, 3.75 × 10^6 cells/experiment, mean ± SD, n = 4)?
Its value is 66% and 66.2 ± 0.8%.

And the “Cell binding, % of total radioactivity bound” value (DX3puro (αvβ6 −) cells)?
Its value is 2% and 2.0 ± 0.2%.

And the Radioactivity internalized ([2]; BxPC-3, 1 h at 37 °C, abstract: of bound activity)?
Its Radioactivity internalized is ≥ 50%.

And the “Cell binding, % of total radioactivity bound” value ([2]; BxPC-3 αvβ6(+), 1 h, 3.75 × 10^6 cells/experiment, mean ± SD, n = 4)?
The value was 29.1 ± 3.7%.

What about the tissue uptake at 1 h ([3]; BxPC-3 tumor) of the same compound?
Its tissue uptake at 1 h is 2.3 ± 0.4 %ID/g.

And the tissue uptake at 4 h ([3]; BxPC-3 tumor)?
The tissue uptake at 4 h was 1.8 ± 0.6 %ID/g.

And the tissue uptake at 1 h ([3]; blood)?
The tissue uptake at 1 h was 0.16 ± 0.03 %ID/g.

And the tissue uptake at 4 h ([3]; blood)?
The tissue uptake at 4 h was 0.01 ± 0.01 %ID/g.

What about the excreta dose per gram or mL at 1 h ([3]; feces) of the same compound?
Its excreta dose per gram or mL at 1 h is 0.7 ± 0.1 %ID/g.

And the excreta dose per gram or mL at 4 h ([3]; feces)?
The excreta dose per gram or mL at 4 h was 5 ± 2.1 %ID/g.

What about the tissue uptake at 1 h ([3]; kidneys) of the same compound?
The tissue uptake at 1 h was 18.6 ± 6.4 %ID/g.

And the tissue uptake at 4 h ([3]; kidneys)?
The tissue uptake at 4 h was 12.5 ± 1.8 %ID/g.

What about the Tumor/blood ratio ([4]; 2 h p.i.) of the same compound?
The Tumor/blood ratio was “greater than 15/1”.

And the Tumor/liver ratio ([4]; 2 h p.i.)?
Its Tumor/liver ratio is “greater than 15/1”.

And the Tumor/pancreas ratio ([4]; 2 h p.i.)?
The Tumor/pancreas ratio was “greater than 15/1”.

And the Tumor/blood ratio ([4]; 4 h p.i.)?
Its Tumor/blood ratio is 162/1.

And the Tumor/liver ratio ([4]; 4 h p.i.)?
Its Tumor/liver ratio is 24/1.

And the Tumor/muscle ratio ([4]; 4 h p.i.)?
The Tumor/muscle ratio was 6/1.

What about the Tumor/pancreas ratio ([4]; 4 h p.i.) of the same compound?
Its Tumor/pancreas ratio is 18/1.

And the “Radioactivity levels in tissues aside from kidneys and GI tract, including bone” value ([4]; all time points (1, 2, 4 h p.i.))?
Its value is ≤ 1.6 % ID/g.

What about the dose excreted at 4 h [5] of the same compound?
Its dose excreted at 4 h is 80%.
